In brackets after ≈: the same amount, converted by molar mass. Activity calls are given as the source filed them. The rule behind the calls is not given here.
Experiments:
[1] = molecular target: T1, Prostaglandin E2 receptor EP4 subtype (Homo sapiens, UniProt P35408); assay: Antagonist activity against EP4 in human whole blood assessed as reversal of PGE2-mediated suppression of LPS-induced TNF-alpha production preincubated for 30 mins followed by LPS stimulation measured after 20 to 24 hrs by enzyme immunoassay; type: tissue-based
Summary of the method: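 Pooled blood from donors free of NSAIDs or celecoxib for 48 h and of glucocorticoids for 2 weeks. Blood pretreated 30 min at 37 °C, 5% CO2 with compound in DMSO (7-point curve, triplicate). LPS […] ± 10 nM PGE2 (final) added, then incubated 20–24 h. Plasma TNFα read at A450-A650. IC50 from sigmoidal nonlinear fit; geometric mean of independent runs.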

[2] = molecular target: T1, Prostaglandin E2 receptor EP4 subtype; assay: Antagonist activity against human EP4 expressed in HEK293 cells assessed as inhibition of PGE2-stimulated production of cAMP incubated for 20 mins by HTRF assay; type: functional, cell-based
Cytochrome P450 1A2 [3] = molecular target: T2, Cytochrome P450 1A2 (Homo sapiens, UniProt P05177); assay: Inhibition of CYP1A2 (unknown origin); type: ADME
Summary of the method: (§1)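 Inhibition of CYP1A2, 2B6, 2C19, 2C8, 2C9, 2D6 and 3A4 tested in vitro at concentrations up to 10 µM.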

Cytochrome P450 2B6 [4] = molecular target: T3, Cytochrome P450 2B6 (Homo sapiens, UniProt P20813); assay: Inhibition of CYP2B6 (unknown origin); type: ADME; summary of the method: as §1
Cytochrome P450 2C9 [5] = molecular target: T4, Cytochrome P450 2C9 (Homo sapiens, UniProt P11712); assay: Inhibition of CYP2C9 (unknown origin); type: ADME; summary of the method: as §1
Cytochrome P450 2C8 [6] = molecular target: T5, Cytochrome P450 2C8 (Homo sapiens, UniProt P10632); assay: Inhibition of CYP2C8 (unknown origin); type: ADME; summary of the method: as §1
Cytochrome P450 2D6 [7] = molecular target: T6, Cytochrome P450 2D6 (Homo sapiens, UniProt P10635); assay: Inhibition of CYP2D6 (unknown origin); type: ADME; summary of the method: as §1
Cytochrome P450 3A4 [8] = molecular target: T7, Cytochrome P450 3A4 (Homo sapiens, UniProt P08684); assay: Inhibition of CYP3A4 (unknown origin); type: ADME; summary of the method: as §1
[9] = molecular target: Adrenergic receptor alpha-1 (Rattus norvegicus) (UniProt P15823+P23944+P43140); assay: Inhibition of rat adrenergic alpha1 receptor at 10 uM
Summary of the method: (§2)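 Off-target selectivity panel covering 13 receptors, four ion channels, one transporter and one enzyme, plus prostanoid DP1, FP, IP and TP receptors and COX-1/2. Test concentration 10 µM.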

[10] = molecular target: Adrenergic receptor alpha-2 (Rattus norvegicus) (UniProt P22086+P19328+P22909); assay: Inhibition of rat adrenergic alpha2 receptor at 10 uM; summary of the method: as §2
[11] = molecular target: Beta-1 adrenergic receptor (Homo sapiens) (UniProt P08588); assay: Inhibition of human adrenergic beta1 receptor at 10 uM; summary of the method: as §2
[12] = molecular target: Beta-2 adrenergic receptor (Homo sapiens) (UniProt P07550); assay: Inhibition of human adrenergic beta2 receptor at 10 uM; summary of the method: as §2
[13] = molecular target: D(1A) dopamine receptor (Homo sapiens) (UniProt P21728); assay: Inhibition of human dopamine D1 receptor at 10 uM; summary of the method: as §2
[14] = molecular target: D(2) dopamine receptor (Homo sapiens) (UniProt P14416); assay: Inhibition of human dopamine D2 short receptor at 10 uM; summary of the method: as §2
[15] = molecular target: Histamine H1 receptor (Homo sapiens) (UniProt P35367); assay: Inhibition of human histamine H1 receptor at 10 uM; summary of the method: as §2
[16] = molecular target: Muscarinic acetylcholine receptor M2 (Homo sapiens) (UniProt P08172); assay: Inhibition of human muscarinic M2 receptor at 10 uM; summary of the method: as §2
[17] = molecular target: Muscarinic acetylcholine receptor M3 (Homo sapiens) (UniProt P20309); assay: Inhibition of human muscarinic M3 receptor at 10 uM; summary of the method: as §2
[18] = molecular target: Mu-type opioid receptor (Homo sapiens) (UniProt P35372); assay: Inhibition of human Mu-type opioid receptor 10 uM; summary of the method: as §2
Rattus norvegicus [19] = assay: Antiinflammatory activity in rat adjuvant induced arthritis model assessed as suppression of Mycobacterium tuberculosis H37 RA induced paw swelling at 30 mg/kg measured from day 11 to 15 relative to vehicle control; type: functional, organism-based
Summary of the method: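 Rat adjuvant-induced arthritis: paw widths measured, then 0.25 mg adjuvant (Mycobacterium tuberculosis H37 RA) in 100 µl mineral oil given intradermally at tail base (day 0). On day 11, width of both paws was re-measured as percent change from day 0, and rats were randomized on this and body weight before dosing. Rats were euthanized day 15 without further dosing and paw width measured.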

[20] = molecular target: L-type calcium channel dihydropyridine binding site (Homo sapiens, UniProt O60840+Q01668+Q13698+Q13936); assay: Inhibition of L-type calcium channel dihydropyridine binding site (unknown origin) at 10 uM; type: protein assay; summary of the method: as §2
[21] = molecular target: L-type calcium channel diltiazem binding site (Homo sapiens, UniProt O60840+Q01668+Q13698+Q13936); assay: Inhibition of L-type calcium channel diltiazem binding site (unknown origin) at 10 uM; type: protein assay; summary of the method: as §2
[22] = molecular target: L-type calcium channel verapamil binding site (Homo sapiens, UniProt O60840+Q01668+Q13698+Q13936); assay: Inhibition of L-type calcium channel verapamil binding site (unknown origin) at 10 uM; type: protein assay; summary of the method: as §2
[23] = molecular target: Sodium-dependent noradrenaline transporter (Homo sapiens) (UniProt P23975); assay: Inhibition of human norepinephrine transporter at 10 uM
[24] = molecular target: Acetylcholinesterase (Homo sapiens) (UniProt P22303); assay: Inhibition of human acetylcholinesterase at 10 uM
Cytochrome P450 1A2 [25] = molecular target: T2, Cytochrome P450 1A2; assay: Inhibition of CYP1A2 (unknown origin) at 10 uM; type: ADME; summary of the method: as §1
Cytochrome P450 2B6 [26] = molecular target: T3, Cytochrome P450 2B6; assay: Inhibition of CYP2B6 (unknown origin) at 10 uM; type: ADME; summary of the method: as §1
Cytochrome P450 2C9 [27] = molecular target: T4, Cytochrome P450 2C9; assay: Inhibition of CYP2C9 (unknown origin) at 10 uM; type: ADME; summary of the method: as §1
Cytochrome P450 2C8 [28] = molecular target: T5, Cytochrome P450 2C8; assay: Inhibition of CYP2C8 (unknown origin) at 10 uM; type: ADME; summary of the method: as §1
Cytochrome P450 2C19 [29] = molecular target: T8, Cytochrome P450 2C19 (Homo sapiens, UniProt P33261); assay: Inhibition of CYP2C19 (unknown origin) at 10 uM; type: ADME; summary of the method: as §1
Cytochrome P450 2C19 [30] = molecular target: T8, Cytochrome P450 2C19; assay: Inhibition of CYP2C19 (unknown origin); type: ADME; summary of the method: as §1
Cytochrome P450 2D6 [31] = molecular target: T6, Cytochrome P450 2D6; assay: Inhibition of CYP2D6 (unknown origin) at 10 uM; type: ADME; summary of the method: as §1
Cytochrome P450 3A4 [32] = molecular target: T7, Cytochrome P450 3A4; assay: Inhibition of CYP3A4 (unknown origin) at 10 uM; type: ADME; summary of the method: as §1
[33] = molecular target: Voltage-gated inwardly rectifying potassium channel KCNH2 (Homo sapiens, UniProt Q12809); assay: Inhibition of human ERG up to 100 uM by [H3]-astemizole binding assay
Summary of the method: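 hERG activity measured as displacement of [3H]-astemizole binding, compound tested up to 100 µM.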

[34] = molecular target: Prostaglandin D2 receptor (Homo sapiens) (UniProt Q13258); assay: Inhibition of prostaglandin DP1 receptor (unknown origin) at 10 uM; summary of the method: as §2
[35] = molecular target: Prostaglandin F2-alpha receptor (Homo sapiens) (UniProt P43088); assay: Inhibition of prostaglandin FP receptor (unknown origin) at 10 uM; summary of the method: as §2
[36] = molecular target: Prostacyclin receptor (Homo sapiens) (UniProt P43119); assay: Inhibition of prostaglandin IP receptor (unknown origin) at 10 uM; summary of the method: as §2
[37] = molecular target: Thromboxane A2 receptor (Homo sapiens) (UniProt P21731); assay: Inhibition of prostaglandin TP receptor (unknown origin) at 10 uM; summary of the method: as §2
[38] = molecular target: Prostaglandin G/H synthase 1 (Homo sapiens) (UniProt P23219); assay: Inhibition of COX1 (unknown origin) at 10 uM; summary of the method: as §2
Rattus norvegicus [39] = assay: Antiinflammatory activity in orally dosed rat MIA model assessed as inhibition of differential weight bearing measured 30 mins post dose by incapacitance test; type: functional, organism-based
Summary of the method: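 MIA 0.3 mg in 50 µL saline injected into right knee and saline into left knee of rats on day 0. Day 12: randomized, single oral dose in 10% acacia in water plus 0.05% antifoam at 0.3–10 mg/kg, with diclofenac 5 mg/kg. Hind-limb weight distribution measured by incapacitance tester 30 min post dose. n = 5/group, Dunnett's test versus vehicle.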

[40] = molecular target: Prostaglandin G/H synthase 2 (Homo sapiens) (UniProt P35354); assay: Inhibition of COX2 (unknown origin) at 10 uM; summary of the method: as §2
[41] = Aqueous solubility of compound at pH 6 at 2 mM after 20 hrs by HPLC; type: physicochemical; details: aqueous medium
Summary of the method: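 Samples in DMSO dried 12 h, then redissolved at pH 6 at a 2 mM target concentration. Stirred 20 h, filtered through 0.7 µm GF filter. Filtrate concentration measured by HPLC against a DMSO standard curve.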

[42] = Clearance in rat at 1 mg/kg, iv; type: ADME, organism-based; details: in vivo
Summary of the method: (§3)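 Rat and dog given single iv dose of 1 mg/kg and oral dose of 5 mg/kg. Oral AUC, Cmax and half-life and iv clearance were derived from plasma levels.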

[43] = AUC in rat at 5 mg/kg, po; type: ADME, organism-based; details: in vivo; summary of the method: as §3
[44] = Cmax in rat at 5 mg/kg, po; type: ADME, organism-based; set-up: dose 5 mg/kg, route oral; details: in vivo; summary of the method: as §3
[45] = Half life in rat at 5 mg/kg, po; type: ADME, organism-based; details: in vivo; summary of the method: as §3
[46] = Oral bioavailability in rat at 5 mg/kg; type: ADME, organism-based; details: in vivo
[47] = Volume of distribution at steady state in rat at 1 mg/kg, iv or 5 mg/kg, po; type: ADME, organism-based; details: in vivo, read-out: Vdss
[48] = AUC in dog at 5 mg/kg, po; type: ADME, organism-based, Canis lupus familiaris; details: in vivo; summary of the method: as §3
[49] = Cmax in dog at 5 mg/kg, po; type: ADME, organism-based, Canis lupus familiaris; set-up: dose 5 mg/kg, route oral; details: in vivo; summary of the method: as §3
[50] = Half life in dog at 5 mg/kg, po; type: ADME, organism-based, Canis lupus familiaris; details: in vivo; summary of the method: as §3
[51] = Clearance in dog at 1 mg/kg, iv; type: ADME, organism-based, Canis lupus familiaris; details: in vivo; summary of the method: as §3
[52] = Volume of distribution at steady state in dog at 1 mg/kg, iv or 5 mg/kg, po; type: ADME, organism-based, Canis lupus familiaris; details: in vivo, read-out: Vdss
[53] = Oral bioavailability in dog at 5 mg/kg; type: ADME, organism-based, Canis lupus familiaris; details: in vivo

T2 sequence (P05177 whole entry): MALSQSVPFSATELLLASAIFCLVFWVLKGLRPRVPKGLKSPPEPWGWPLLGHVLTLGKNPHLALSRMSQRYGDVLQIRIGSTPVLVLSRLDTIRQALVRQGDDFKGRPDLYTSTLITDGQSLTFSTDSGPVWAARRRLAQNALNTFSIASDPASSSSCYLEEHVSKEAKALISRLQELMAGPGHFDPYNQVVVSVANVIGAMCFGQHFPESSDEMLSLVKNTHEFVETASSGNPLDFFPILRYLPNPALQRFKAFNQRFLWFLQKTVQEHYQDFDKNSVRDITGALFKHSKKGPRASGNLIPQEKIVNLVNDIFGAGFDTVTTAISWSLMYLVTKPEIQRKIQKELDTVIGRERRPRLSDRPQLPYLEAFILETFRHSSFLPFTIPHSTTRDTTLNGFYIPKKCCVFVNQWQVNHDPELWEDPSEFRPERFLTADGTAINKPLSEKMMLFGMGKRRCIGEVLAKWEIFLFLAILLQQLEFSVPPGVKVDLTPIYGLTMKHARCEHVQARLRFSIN
T4 sequence (P11712 whole entry): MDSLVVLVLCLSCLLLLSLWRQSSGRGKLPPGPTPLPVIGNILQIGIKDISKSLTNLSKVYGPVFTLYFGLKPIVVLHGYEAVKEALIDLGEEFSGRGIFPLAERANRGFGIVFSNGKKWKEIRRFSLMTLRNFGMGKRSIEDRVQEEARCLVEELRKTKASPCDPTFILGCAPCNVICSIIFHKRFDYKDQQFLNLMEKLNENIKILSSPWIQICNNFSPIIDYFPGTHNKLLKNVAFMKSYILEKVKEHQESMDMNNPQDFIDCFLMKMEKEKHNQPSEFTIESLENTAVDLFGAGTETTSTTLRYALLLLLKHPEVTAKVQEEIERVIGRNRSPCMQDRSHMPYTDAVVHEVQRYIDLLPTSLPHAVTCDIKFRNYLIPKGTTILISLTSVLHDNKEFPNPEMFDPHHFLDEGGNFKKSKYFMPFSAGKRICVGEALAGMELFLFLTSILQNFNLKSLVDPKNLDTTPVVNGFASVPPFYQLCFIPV
T3 sequence (P20813 whole entry): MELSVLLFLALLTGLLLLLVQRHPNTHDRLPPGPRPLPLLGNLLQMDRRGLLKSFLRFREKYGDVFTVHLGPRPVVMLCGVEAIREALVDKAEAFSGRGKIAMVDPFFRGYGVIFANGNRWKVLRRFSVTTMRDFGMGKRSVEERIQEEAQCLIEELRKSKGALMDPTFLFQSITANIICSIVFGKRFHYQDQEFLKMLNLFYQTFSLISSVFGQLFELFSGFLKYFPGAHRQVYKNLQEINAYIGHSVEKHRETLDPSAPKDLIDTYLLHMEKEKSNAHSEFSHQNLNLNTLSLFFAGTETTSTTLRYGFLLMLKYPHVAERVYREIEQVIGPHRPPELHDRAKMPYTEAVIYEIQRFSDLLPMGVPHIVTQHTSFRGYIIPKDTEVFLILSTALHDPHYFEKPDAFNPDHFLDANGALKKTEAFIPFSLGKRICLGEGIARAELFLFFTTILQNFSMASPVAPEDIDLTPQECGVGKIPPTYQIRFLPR
T5 sequence (P10632 whole entry): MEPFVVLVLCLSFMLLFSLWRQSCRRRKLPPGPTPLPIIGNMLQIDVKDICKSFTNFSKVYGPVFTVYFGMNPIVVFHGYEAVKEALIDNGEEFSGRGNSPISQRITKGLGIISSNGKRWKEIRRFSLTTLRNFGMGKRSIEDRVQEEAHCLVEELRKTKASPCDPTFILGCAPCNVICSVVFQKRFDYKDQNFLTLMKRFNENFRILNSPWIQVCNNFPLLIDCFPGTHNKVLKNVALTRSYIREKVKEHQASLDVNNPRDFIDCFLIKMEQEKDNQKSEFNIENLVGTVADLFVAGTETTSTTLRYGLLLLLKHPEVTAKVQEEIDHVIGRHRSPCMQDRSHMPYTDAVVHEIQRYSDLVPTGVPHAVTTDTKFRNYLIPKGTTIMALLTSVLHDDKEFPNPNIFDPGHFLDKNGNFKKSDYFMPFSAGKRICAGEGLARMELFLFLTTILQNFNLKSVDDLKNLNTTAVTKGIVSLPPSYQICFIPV
T8 sequence (P33261 whole entry): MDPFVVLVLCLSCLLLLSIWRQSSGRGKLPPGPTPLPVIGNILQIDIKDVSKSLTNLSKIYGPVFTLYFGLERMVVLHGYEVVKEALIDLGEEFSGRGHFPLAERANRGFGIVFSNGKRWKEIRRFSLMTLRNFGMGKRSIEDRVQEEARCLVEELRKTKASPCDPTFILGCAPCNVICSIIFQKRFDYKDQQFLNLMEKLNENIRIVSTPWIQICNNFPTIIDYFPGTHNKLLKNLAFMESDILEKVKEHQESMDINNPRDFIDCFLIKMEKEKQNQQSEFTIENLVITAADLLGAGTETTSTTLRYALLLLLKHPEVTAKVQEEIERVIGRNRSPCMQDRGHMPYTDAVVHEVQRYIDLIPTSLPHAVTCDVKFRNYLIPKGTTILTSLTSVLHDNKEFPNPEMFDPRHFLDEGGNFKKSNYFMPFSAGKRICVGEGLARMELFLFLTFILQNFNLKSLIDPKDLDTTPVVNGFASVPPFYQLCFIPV
T7 sequence (P08684 whole entry): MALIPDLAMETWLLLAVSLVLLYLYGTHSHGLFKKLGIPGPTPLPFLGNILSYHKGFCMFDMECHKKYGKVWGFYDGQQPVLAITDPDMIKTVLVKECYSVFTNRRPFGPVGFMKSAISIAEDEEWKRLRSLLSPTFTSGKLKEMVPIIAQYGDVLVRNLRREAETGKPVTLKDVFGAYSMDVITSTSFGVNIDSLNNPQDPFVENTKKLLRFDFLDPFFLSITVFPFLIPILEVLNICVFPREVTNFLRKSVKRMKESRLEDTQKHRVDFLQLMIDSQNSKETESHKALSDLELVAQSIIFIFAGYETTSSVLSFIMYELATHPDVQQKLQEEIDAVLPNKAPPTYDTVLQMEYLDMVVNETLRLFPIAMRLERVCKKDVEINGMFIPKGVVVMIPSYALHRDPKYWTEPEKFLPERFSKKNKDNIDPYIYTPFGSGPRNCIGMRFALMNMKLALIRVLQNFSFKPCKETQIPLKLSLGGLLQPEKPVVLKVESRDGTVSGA
T6 sequence (P10635 whole entry): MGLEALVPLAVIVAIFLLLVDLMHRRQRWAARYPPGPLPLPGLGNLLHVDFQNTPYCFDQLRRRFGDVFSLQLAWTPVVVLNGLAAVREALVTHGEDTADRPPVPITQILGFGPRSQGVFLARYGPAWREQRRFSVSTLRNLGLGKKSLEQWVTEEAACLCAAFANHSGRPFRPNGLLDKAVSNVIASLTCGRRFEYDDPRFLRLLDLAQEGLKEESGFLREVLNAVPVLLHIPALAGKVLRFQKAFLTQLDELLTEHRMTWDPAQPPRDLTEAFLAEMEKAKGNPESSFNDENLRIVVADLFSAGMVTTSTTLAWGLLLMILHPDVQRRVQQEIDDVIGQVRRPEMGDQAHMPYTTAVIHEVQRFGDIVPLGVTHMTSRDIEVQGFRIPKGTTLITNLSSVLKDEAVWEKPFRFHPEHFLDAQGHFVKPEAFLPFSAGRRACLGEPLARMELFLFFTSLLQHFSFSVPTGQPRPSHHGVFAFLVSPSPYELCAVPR
T1 sequence (P35408 whole entry): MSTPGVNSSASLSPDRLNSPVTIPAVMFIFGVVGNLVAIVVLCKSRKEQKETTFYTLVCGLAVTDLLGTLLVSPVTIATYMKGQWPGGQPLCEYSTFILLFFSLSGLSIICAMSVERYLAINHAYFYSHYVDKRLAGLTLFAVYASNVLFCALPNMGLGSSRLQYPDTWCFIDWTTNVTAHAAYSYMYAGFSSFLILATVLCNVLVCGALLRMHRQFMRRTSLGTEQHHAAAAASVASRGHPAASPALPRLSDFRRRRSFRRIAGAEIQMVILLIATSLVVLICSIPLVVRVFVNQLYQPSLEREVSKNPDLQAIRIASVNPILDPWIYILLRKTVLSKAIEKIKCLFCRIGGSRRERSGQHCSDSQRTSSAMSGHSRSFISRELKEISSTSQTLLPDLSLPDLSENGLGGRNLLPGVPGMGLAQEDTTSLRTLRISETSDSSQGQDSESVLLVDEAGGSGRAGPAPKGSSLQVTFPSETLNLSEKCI
Chain of D(2) dopamine receptor (Homo sapiens) (P14416 whole entry): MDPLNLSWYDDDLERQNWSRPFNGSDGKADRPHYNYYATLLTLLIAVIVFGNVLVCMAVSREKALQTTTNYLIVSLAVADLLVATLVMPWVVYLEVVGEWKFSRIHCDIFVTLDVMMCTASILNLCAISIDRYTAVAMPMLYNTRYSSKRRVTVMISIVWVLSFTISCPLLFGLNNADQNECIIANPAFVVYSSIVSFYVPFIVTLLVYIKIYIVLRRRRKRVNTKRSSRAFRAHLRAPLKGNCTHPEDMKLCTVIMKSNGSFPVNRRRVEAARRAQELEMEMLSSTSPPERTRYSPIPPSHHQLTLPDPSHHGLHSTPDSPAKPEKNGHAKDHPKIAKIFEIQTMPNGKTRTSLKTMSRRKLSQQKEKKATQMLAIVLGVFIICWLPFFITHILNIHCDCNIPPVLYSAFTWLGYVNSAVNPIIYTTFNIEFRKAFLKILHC
Chain of Mu-type opioid receptor (Homo sapiens) (P35372 whole entry): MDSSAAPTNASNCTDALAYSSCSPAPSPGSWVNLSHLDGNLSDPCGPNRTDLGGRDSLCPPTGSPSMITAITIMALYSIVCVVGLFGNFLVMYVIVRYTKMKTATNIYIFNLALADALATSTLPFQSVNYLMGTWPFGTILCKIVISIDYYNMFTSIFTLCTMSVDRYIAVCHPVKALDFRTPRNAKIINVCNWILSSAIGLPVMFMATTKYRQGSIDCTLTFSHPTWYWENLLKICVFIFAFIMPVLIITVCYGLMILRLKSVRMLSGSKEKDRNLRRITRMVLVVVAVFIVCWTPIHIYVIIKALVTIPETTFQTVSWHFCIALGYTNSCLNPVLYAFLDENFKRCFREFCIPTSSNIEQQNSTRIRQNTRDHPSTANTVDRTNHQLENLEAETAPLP

Cc1ccc(N2CCC(F)(F)CC2)nc1C(=O)Nc1c(C)cc(C(=O)O)cc1C
IC50 [1]: 1.16 µM
IC50 [2]: 0.00161 µM

Cc1ccc(N2CCC(O)CC2)nc1C(=O)Nc1c(C)cc(C(=O)O)cc1C
IC50 (Cytochrome P450 1A2 [3]): > 10 µM
IC50 (Cytochrome P450 2B6 [4]): > 10 µM
IC50 (Cytochrome P450 2C9 [5]): > 10 µM
IC50 (Cytochrome P450 2C8 [6]): > 10 µM
IC50 (Cytochrome P450 2D6 [7]): > 10 µM
IC50 (Cytochrome P450 3A4 [8]): > 10 µM
inhibition [9]: -8%
inhibition [10]: -4%
inhibition [11]: 3%
inhibition [12]: -2%
inhibition [13]: 14%
inhibition [14]: 5%
inhibition [15]: -3%
inhibition [16]: 6%
inhibition [17]: 0%
inhibition [18]: -8%
Activity (Rattus norvegicus [19]): Active
inhibition at 10 µM [20]: -39%
inhibition at 10 µM [21]: -23%
inhibition at 10 µM [22]: 1%
inhibition [23]: 7%
inhibition [24]: 7%
inhibition (INH) (Cytochrome P450 1A2 [25]): Not Active
inhibition (INH) (Cytochrome P450 2B6 [26]): Not Active
inhibition (INH) (Cytochrome P450 2C9 [27]): Not Active
inhibition (INH) (Cytochrome P450 2C8 [28]): Not Active
inhibition (INH) (Cytochrome P450 2C19 [29]): Not Active
IC50 (Cytochrome P450 2C19 [30]): > 10 µM
inhibition (INH) (Cytochrome P450 2D6 [31]): Not Active
inhibition (INH) (Cytochrome P450 3A4 [32]): Not Active
inhibition (INH) [33]: Not Active
inhibition [34]: inactive
inhibition [35]: inactive
inhibition [36]: inactive
inhibition [37]: inactive
inhibition [38]: inactive
Activity (Rattus norvegicus [39]): Dose-dependent effect
inhibition [40]: inactive
solubility at 20 h, 2000 µM [41]: 762 µg/mL (≈ 1990 µM)
clearance [42]: 3 mL/min/kg
AUC [43]: 9670 ng·h/mL
Cmax [44]: 3100 ng/mL
half-life [45]: 5.1 h
bioavailability [46]: 34%
Vd [47]: 0.34 L/kg
AUC [48]: 6320 ng·h/mL
Cmax [49]: 1870 ng/mL
half-life [50]: 5.1 h
clearance [51]: 10 mL/min/kg
Vd [52]: 1.73 L/kg
bioavailability [53]: 75%
